Experiment [1] has as its system A2780. The experiment can be described thus: Antiproliferative activity against human A2780 cells assessed as inhibition of cell growth incubated for 2 days by alamar blue assay. It is filed as cell-based. The note with it: A2780, 48 h. (The colour change of resazurin is a common sign of viable cells or microbes.)
Experiment [2] concerns Plasmodium falciparum. The experiment can be described thus: Antimalarial activity against chloroquine/mefloquine-resistant Plasmodium falciparum Dd2 incubated for 72 hrs by SYBR green I-based fluorescence assay. Format: functional, organism-based. The note with it: Dd2, 72 h. In short, it runs like this: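 Parasite growth of P. falciparum Dd2 (chloroquine/mefloquine-resistant) measured after 72 h compound treatment with the SYBR green I-based fluorescence assay; artemisinin run as positive control; IC50 values reported.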

A value given as a limit tells only on which side of the number the result lay.

For the compound `CCCCCCCCCCC/C=C\CCCCCCCC1C[C@H]2C[C@H](CC(=O)O2)O1` (stereo partly drawn), the IC50 (commonly the point on the concentration scale where inhibition reaches its midpoint) was greater than 10 µM in experiment [1] and 6 µM in experiment [2]. Taken in the same sequence, the figures for `CCCCCCCC/C=C\CCCCCCC[C@H](O)C[C@H]1CC=CC(=O)O1` were greater than 10 µM and 7.4 µM. As for `CCCCCCCCCCCCCCC[C@@H](O)C[C@H](O)C[C@H]1CC=CC(=O)O1`, the IC50 was greater than 10 µM in experiment [1] and 5.8 µM in experiment [2]. The corresponding values for `CCCCCCCC/C=C\CCCCCC(O)CC1C[C@H]2C[C@H](CC(=O)O2)O1` (stereo partly drawn) are greater than 10 µM and 4 µM. `CCCCCCCC(O)CCCCCCC/C=C/[C@H]1C[C@H]2C[C@H](CC(=O)O2)O1` (stereo partly drawn): the IC50 in experiment [1] and in experiment [2] was greater than 10 µM each time.

On to `CCCCCC/C=C\CCCCCCC[C@@H](O)C[C@H]1CC=CC(=O)O1`, for which the figures for the IC50 in experiment [1] and in experiment [2] were 8.6 µM and 5.5 µM, respectively.

Regarding `CCCCCCCCCCCCC[C@@H](O)C[C@H]1CC=CC(=O)O1`, the IC50 was greater than 10 µM in experiment [1] and 9.2 µM in experiment [2]. For the compound `CCCCCCCCCCCCCCC[C@@H](O)C[C@H]1C[C@H]2C[C@H](CC(=O)O2)O1`, the IC50 in experiment [1] and in experiment [2] was greater than 10 µM throughout. `CCCCCCCC(O)CCCCCCC/C=C/[C@H](O)C[C@H]1CC=CC(=O)O1` (stereo partly drawn): the results for the IC50 in experiment [1] and in experiment [2] were greater than 10 µM and 9 µM, respectively. The corresponding values for `CCCCCC/C=C\CCCCCCC[C@@H]1C[C@H]2C[C@H](CC(=O)O2)O1` are greater than 10 µM and greater than 10 µM. Taken in the same sequence, the figures for `CCCCCCCCCCCCC(O)CC1C[C@H]2C[C@H](CC(=O)O2)O1` (stereo partly drawn) were greater than 10 µM and greater than 10 µM.

In experiment [2], `C[C@@H]1CC[C@H]2[C@@H](C)C(=O)O[C@@H]3O[C@@]4(C)CC[C@@H]1[C@]32OO4` [ARTEMISININ] came in with an IC50 of 0.007 µM.

The values are drawn from ChEMBL document CHEMBL3580559, “Antimalarial 5,6-Dihydro-α-pyrones from Cryptocarya rigidifolia: Related Bicyclic Tetrahydro-α-Pyrones Are Artifacts1” (J Nat Prod, 2015).
